Converted amounts (≈) assume the structure as drawn.

Broadly, the IC50 is the concentration needed to halve the response being measured. What is called solubility is the concentration that dissolves in the medium under given conditions. A higher solubility goes with much dissolved substance.

Data set [1] deals with Sodium- and chloride-dependent betaine transporter (Homo sapiens, UniProt P48065). Nature of the data set: Inhibition of human BGT1/human GAT3 chimera B expresses in tsA201 cells assessed as reduction in [3H]GABA uptake after 3 mins by scintillation counting method. Type of data set: cell-based. The method in brief:
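BGT1/GAT3 chimeric constructs transiently expressed in tsA201 cells. After about 24 h, cells were washed in HEPES-buffered HBSS (1 mM CaCl2, 1 mM MgCl2, pH 7.4). IC50 came from variable-slope sigmoidal regression. Triplicates, at least two independent experiments.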

Data set [2] has as its target Sodium- and chloride-dependent GABA transporter 1 (Mus musculus, UniProt P31648). The data set can be described thus: Inhibition of mouse GAT1 expressed in HEK293 cells assessed as reduction in [3H]GABA uptake after 3 mins by scintillation counting method. It is filed as cell-based. In a few lines:
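HEK293 lines stably expressing a single mouse GAT subtype, kept under blasticidin-S (5 µg/mL) selection. Cells were assayed about 24 h after plating with 30 nM [3H]GABA plus varying compound concentrations for 3 min at 37 °C in HBSS buffered with 20 mM HEPES (1 mM CaCl2, 1 mM MgCl2, pH 7.4). Cells were washed ice-cold and radioactivity counted. IC50 came from sigmoidal variable-slope fits.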

Data set [3] addresses T1, GABA transporter 3 (Mus musculus, UniProt P31649).
T1 sequence (P31649 whole entry): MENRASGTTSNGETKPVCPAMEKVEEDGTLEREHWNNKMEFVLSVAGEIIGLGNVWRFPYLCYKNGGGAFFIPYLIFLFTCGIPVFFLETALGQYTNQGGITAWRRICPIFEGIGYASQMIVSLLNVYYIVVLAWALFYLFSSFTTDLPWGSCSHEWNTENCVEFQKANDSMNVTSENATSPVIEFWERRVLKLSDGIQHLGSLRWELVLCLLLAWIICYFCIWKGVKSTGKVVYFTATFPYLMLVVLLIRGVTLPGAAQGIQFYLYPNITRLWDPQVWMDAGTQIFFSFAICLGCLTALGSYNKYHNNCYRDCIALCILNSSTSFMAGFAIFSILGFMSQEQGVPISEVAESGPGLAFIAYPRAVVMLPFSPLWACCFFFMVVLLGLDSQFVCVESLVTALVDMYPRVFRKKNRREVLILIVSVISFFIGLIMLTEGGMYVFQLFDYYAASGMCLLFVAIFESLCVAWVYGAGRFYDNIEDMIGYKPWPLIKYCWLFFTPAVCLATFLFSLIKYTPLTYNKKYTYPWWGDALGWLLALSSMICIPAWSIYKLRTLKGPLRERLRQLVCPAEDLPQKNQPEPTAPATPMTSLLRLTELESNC
Nature of the data set: Inhibition of mouse GAT2 expressed in HEK293 cells assessed as reduction in [3H]GABA uptake after 3 mins by scintillation counting method. Type of data set: cell-based. In a few lines:
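HEK293 cells stably expressing mouse GAT2 were kept under blasticidin-S (5 µg/mL) selection. Ice-cold washes preceded scintillation counting. IC50 came from a variable-slope sigmoidal fit.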

Data set [4] has as its target Sodium- and chloride-dependent betaine transporter (Homo sapiens, UniProt P48065, Q299L). The data set can be described thus: Inhibition of human BGT1 Q299L mutant expressed in tsA201 cells assessed as reduction in [3H]GABA uptake after 3 mins by scintillation counting method. It is filed as cell-based. The method in brief: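 Site-directed mutant transporters transiently transfected (PolyFect) into tsA201 cells, plated and used about 24 h later. Cells were washed with HBSS containing 20 mM HEPES, 1 mM CaCl2 and 1 mM MgCl2, pH 7.4. IC50 was taken from variable-slope sigmoidal fits. Triplicates, at least three independent experiments.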

Data set [5] is described as follows: Solubility of compound in pH 7.4 phosphate buffer after 24 hrs by HPLC-UV method. It is filed as physicochemical.
The target of data set [6] is T2, Sodium- and chloride-dependent GABA transporter 2 (Homo sapiens, UniProt Q9NSD5).
T2 sequence (Q9NSD5 whole entry): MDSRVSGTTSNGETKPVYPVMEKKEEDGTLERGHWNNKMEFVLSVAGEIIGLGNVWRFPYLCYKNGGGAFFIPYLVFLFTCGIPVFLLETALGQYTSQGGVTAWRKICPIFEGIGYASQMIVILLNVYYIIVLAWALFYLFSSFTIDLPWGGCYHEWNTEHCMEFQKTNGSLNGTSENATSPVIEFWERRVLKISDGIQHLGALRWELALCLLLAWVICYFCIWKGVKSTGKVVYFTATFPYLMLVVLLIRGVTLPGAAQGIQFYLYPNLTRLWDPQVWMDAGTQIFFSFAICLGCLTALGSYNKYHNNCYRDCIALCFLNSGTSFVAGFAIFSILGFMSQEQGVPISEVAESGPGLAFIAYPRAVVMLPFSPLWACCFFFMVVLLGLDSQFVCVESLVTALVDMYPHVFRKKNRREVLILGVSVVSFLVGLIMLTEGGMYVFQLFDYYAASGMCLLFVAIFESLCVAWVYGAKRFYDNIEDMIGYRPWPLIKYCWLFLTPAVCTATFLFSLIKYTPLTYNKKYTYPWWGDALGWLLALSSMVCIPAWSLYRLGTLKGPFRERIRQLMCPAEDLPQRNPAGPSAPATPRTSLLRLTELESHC
Nature of the data set: Inhibition of human GAT2 expresses in tsA201 cells assessed as reduction in [3H]GABA uptake after 3 mins by scintillation counting method. Type of data set: cell-based. The method in brief:
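Wild-type human GAT transiently expressed in tsA201 cells via pcDNA5/FRT and PolyFect. Uptake of 30 nM [3H]GABA was run for 3 min at 37 °C in HBSS/20 mM HEPES with 1 mM CaCl2 and 1 mM MgCl2, pH 7.4, across a range of test concentrations. Ice-cold washes were followed by scintillation counting. IC50 was obtained by sigmoidal variable-slope fitting, reported as mean pIC50 ± S.E.M.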

The target in data set [7] is Sodium- and chloride-dependent GABA transporter 3 (Homo sapiens, UniProt P48066, L314Q). The data set can be described thus: Inhibition of human GAT3 L314Q mutant expresses in tsA201 cells assessed as reduction in [3H]GABA uptake after 3 mins by scintillation counting method. Type of data set: cell-based. In a few lines: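 Site-directed mutant transporters transiently transfected (PolyFect) into tsA201 cells, plated and used about 24 h later. Cells were washed with HBSS containing 20 mM HEPES, 1 mM CaCl2 and 1 mM MgCl2, pH 7.4. Uptake of 30 nM [3H]GABA was run with varied inhibitor concentrations for 3 min at 37 °C, then three ice-cold washes and scintillation counting. IC50 was taken from variable-slope sigmoidal fits. Triplicates, at least three independent experiments.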
Sodium- and chloride-dependent GABA transporter 3, sequence (P48066 whole entry L314Q): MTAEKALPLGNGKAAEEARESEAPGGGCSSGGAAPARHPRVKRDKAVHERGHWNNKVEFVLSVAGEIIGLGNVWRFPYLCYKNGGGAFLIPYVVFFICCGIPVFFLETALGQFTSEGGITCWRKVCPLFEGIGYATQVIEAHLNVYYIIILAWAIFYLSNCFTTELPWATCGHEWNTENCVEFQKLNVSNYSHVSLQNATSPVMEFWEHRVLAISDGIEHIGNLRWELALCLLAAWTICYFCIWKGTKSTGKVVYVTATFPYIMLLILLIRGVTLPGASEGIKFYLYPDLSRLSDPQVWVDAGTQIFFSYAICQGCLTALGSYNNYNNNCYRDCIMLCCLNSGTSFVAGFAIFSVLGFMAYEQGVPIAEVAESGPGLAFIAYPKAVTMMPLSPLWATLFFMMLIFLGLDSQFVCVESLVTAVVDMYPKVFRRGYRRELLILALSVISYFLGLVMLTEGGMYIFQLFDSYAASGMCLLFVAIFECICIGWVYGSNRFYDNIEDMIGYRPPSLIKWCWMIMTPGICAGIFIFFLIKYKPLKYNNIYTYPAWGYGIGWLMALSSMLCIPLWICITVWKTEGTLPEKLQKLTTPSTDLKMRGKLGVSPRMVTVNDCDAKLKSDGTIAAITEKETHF

Sodium- and chloride-dependent betaine transporter (Homo sapiens, UniProt P48065, Q299L), sequence (P48065 whole entry Q299L): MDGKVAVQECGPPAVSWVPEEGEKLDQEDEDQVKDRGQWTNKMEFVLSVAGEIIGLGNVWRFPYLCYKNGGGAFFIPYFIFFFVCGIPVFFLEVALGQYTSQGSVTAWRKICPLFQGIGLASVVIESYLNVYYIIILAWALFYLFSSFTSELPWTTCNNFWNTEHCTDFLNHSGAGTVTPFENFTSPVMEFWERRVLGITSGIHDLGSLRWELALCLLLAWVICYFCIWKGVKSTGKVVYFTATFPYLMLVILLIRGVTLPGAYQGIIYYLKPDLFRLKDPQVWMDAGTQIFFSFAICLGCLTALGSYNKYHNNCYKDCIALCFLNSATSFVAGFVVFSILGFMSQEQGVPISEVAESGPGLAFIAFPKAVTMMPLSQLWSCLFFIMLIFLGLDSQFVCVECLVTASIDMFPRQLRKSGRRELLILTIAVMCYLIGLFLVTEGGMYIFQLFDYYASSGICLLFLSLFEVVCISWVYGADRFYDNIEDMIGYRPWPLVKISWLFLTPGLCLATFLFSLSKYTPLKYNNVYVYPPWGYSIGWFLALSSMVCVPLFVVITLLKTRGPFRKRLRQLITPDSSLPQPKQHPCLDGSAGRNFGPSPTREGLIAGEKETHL
Sodium- and chloride-dependent betaine transporter (Homo sapiens, UniProt P48065), sequence (P48065 whole entry, looked up): as the sequence (P48065 whole entry Q299L) above, with L299Q counted along it

For the compound `O=C(NC1CCN(Cc2ccccc2)CC1)c1ccc(Cl)cc1Cl`, the IC50 was greater than 1000 µM in data set [1]; greater than 200 µM in data set [2]; greater than 200 µM in data set [3]; 3 µM in data set [4]; greater than 100 µM in data set [6]; 460 µM in data set [7]. The amount in solution in data set [5] (solubility at 24 h) came to 40 µg/mL (≈ 110 µM).

In the case of `O=C(NC1CCN(Cc2ccccc2)CC1)c1ccc(Cl)nc1Cl`, the half-maximal inhibitory concentration (IC50) in data set [1] was greater than 1000 µM; in data set [2], greater than 400 µM; in data set [3] it was greater than 400 µM; in data set [4], 8 µM; in data set [6] (read-out: IC50) it was 479 µM; in data set [7], 405 µM. The same compound had a solubility at 24 h in data set [5] of 610 µg/mL (≈ 1670 µM).
